# Measurements from paper PMC2151581 (The Journal of General Physiology, 2006).
# Ends that are not written are not given here.
# How the values were obtained:
# BK channels = details: wild type and calcium bowl mutant channels; ref Zakharov et al., 2005; cited from earlier work
# [1] = target: Drosophila Slowpoke calcium-dependent potassium channel (dSlo) (Drosophila melanogaster, UniProt Q03720); experiment: Inside-out patch recording of dSlo current with peptide on the cytoplasmic side; format: cell-based
# Method in brief: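 Inside-out patches came from CHO cells transfected with dSlo, in symmetrical 150 mM KCl, 0.5 mM HEDTA, 1 mM Mg²⁺, 10 mM HEPES pH 7.2, with 7 μM free Ca²⁺, at room temperature. Peptide was dissolved in the bath (cytoplasmic side). Patches were stepped from −80 to +140 mV; the mean current over the last 10 ms was normalized to the same patch before peptide. A Hill equation fit across concentrations gave IC50.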
# dSlo = experiment: Coimmunoprecipitation of Slobs with dSlo from CHO cell lysates, Western blot; format: binding, Drosophila; details: cotransfected CHO cells, anti-Slob immunoprecipitation
# Method in brief: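 Slobs were cotransfected with the channel into CHO cells (Ham's F-12, 10% FBS, penicillin/streptomycin) using Lipofectamine 2000. Lysis was 1 d later in Tris-HCl pH 7.5/NaCl/KCl/NaF/1% CHAPS buffer with DTT and protease inhibitors. The 16,000 g supernatant was incubated with anti-Slob for 2 h at 4°C, then protein A/G agarose overnight at 4°C, with four PBS washes. SDS-PAGE, nitrocellulose, anti-dSlo 1 h at RT, HRP anti-rabbit, ECL. Controls were blank vector and nontransfected cells.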
# [2] = test system: dSloD5N5 (calcium bowl mutant of dSlo); format: cell-based, Drosophila
# Method in brief: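 CHO cells were cotransfected 1:1 (molar) with dSloD5N5 and Slob57 or truncation mutants using Lipofectamine 2000. Whole-cell recording was done 1 d later at room temperature with 2–4 MΩ pipettes, in symmetrical 150 mM KCl, 0.5 mM HEDTA, 2 mM MgCl₂, 10 mM HEPES pH 7.2, with 110 or 300 μM free Ca²⁺ in the pipette. Holding was −80 mV, then −120 mV afterward. 350-ms pulses were used for inactivation; 100-ms pulses gave G–V from peak tail currents and V1/2. Mean ± SEM, ANOVA/Bonferroni.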
# Sequence of Drosophila Slowpoke calcium-dependent potassium channel (dSlo) (Q03720 whole entry): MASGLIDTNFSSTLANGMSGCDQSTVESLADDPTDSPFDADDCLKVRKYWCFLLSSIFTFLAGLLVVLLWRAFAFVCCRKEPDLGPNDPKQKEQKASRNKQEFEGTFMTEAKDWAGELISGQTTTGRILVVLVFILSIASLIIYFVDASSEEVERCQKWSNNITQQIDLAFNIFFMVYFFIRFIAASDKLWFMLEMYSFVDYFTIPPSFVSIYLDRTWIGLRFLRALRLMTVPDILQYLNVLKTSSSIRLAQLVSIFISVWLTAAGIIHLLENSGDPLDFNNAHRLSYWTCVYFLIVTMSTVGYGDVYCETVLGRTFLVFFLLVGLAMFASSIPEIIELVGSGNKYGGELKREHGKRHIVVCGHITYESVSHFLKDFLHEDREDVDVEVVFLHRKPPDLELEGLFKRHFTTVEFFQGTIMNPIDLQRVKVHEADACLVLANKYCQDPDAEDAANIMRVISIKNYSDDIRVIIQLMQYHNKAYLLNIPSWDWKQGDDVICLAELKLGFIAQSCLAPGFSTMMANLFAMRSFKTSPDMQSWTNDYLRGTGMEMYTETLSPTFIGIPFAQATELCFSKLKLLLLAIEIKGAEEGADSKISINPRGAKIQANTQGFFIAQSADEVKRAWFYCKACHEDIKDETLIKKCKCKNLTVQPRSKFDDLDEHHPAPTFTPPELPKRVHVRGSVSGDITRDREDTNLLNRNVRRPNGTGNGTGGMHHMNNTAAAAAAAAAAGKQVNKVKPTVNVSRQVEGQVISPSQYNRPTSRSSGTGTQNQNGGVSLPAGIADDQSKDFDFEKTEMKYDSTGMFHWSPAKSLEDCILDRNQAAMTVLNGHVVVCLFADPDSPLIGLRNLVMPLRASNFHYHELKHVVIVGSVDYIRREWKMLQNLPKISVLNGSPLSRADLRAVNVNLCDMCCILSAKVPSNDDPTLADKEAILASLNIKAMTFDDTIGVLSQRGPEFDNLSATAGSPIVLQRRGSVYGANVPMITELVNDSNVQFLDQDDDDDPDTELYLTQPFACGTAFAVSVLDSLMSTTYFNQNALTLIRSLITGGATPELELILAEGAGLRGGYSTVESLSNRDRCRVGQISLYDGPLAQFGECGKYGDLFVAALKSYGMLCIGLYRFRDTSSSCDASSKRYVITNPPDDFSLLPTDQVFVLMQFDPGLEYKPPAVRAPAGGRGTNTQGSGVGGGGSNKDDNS
molecule,measurement,setting,value
CC(=O)c1c(O)c(C)c(O)c(Cc2c(O)c3c(c(C(=O)/C=C/c4ccccc4)c2O)OC(C)(C)C=C3)c1O [mallotoxin],Ca2+ dependence of the modulation of BK channels,BK channels,independent of Ca^2+ binding
MFKFNK [MFKFNK],IC50,[1],31 µM
same,Kd,[1],162 µM
Slob57ΔN15: amino-terminal 15 residue–truncated Slob57 (deletion of residues 2–16) (protein) MNSAVTGHDPFVRPPVPEKKVRNIMKKLHKANGLKRSNSAIEFDVSALTAANRRQIYSSNRSASSEQDNSDLSEHSEKSPLVSARLDNLARLFFSKSMPAETGSRDTIDSVLTTRPNIKYQYSALDSGNGIVERSPRERAQREKALNATQEWIQGANGRYEVIAHLDEIGSRHGKNWFLVTDASVRTDRLQTLLPLPPDCVAFEDLPPNECAREILMELLGSLHHPYIYPVLDLGFLRNSSYNYACLVTPFNSRGSLKDLIYKAQWNEPWARKYTRKPNGLPVSQVQRLGRQILEALLFLKERGFPLHGHLHSGNVILQNGAARLSGLENGLLGLSSRINAVMWSRSVTEIENVDIVCFGHLLYEMCTGQELTTPKPSMRVLEMELQHYPQIGQTRKQILEILGLIFEPPSGVCPSVEDLVLCDLFRSIDLRELRGPCFSTIKPSLSRSTLNLLQAVKKRQCASLGHSLSEANSPCTPPSTPHDRRTGVLPAPYEVFRMY,binding to dSlo (coimmunoprecipitation),dSlo,still bind to dSlo
Slob57ΔN5: amino-terminal five residue–truncated Slob57 (deletion of residues 2–6) (protein) MAAQQQRIDNRNSAVTGHDPFVRPPVPEKKVRNIMKKLHKANGLKRSNSAIEFDVSALTAANRRQIYSSNRSASSEQDNSDLSEHSEKSPLVSARLDNLARLFFSKSMPAETGSRDTIDSVLTTRPNIKYQYSALDSGNGIVERSPRERAQREKALNATQEWIQGANGRYEVIAHLDEIGSRHGKNWFLVTDASVRTDRLQTLLPLPPDCVAFEDLPPNECAREILMELLGSLHHPYIYPVLDLGFLRNSSYNYACLVTPFNSRGSLKDLIYKAQWNEPWARKYTRKPNGLPVSQVQRLGRQILEALLFLKERGFPLHGHLHSGNVILQNGAARLSGLENGLLGLSSRINAVMWSRSVTEIENVDIVCFGHLLYEMCTGQELTTPKPSMRVLEMELQHYPQIGQTRKQILEILGLIFEPPSGVCPSVEDLVLCDLFRSIDLRELRGPCFSTIKPSLSRSTLNLLQAVKKRQCASLGHSLSEANSPCTPPSTPHDRRTGVLPAPYEVFRMY,binding to dSlo (coimmunoprecipitation),dSlo,still bind to dSlo
Slob57: ion channel auxiliary protein that binds to and modulates the Drosophila Slowpoke channel (dSlo) (protein) MFKFNKAAQQQRIDNRNSAVTGHDPFVRPPVPEKKVRNIMKKLHKANGLKRSNSAIEFDVSALTAANRRQIYSSNRSASSEQDNSDLSEHSEKSPLVSARLDNLARLFFSKSMPAETGSRDTIDSVLTTRPNIKYQYSALDSGNGIVERSPRERAQREKALNATQEWIQGANGRYEVIAHLDEIGSRHGKNWFLVTDASVRTDRLQTLLPLPPDCVAFEDLPPNECAREILMELLGSLHHPYIYPVLDLGFLRNSSYNYACLVTPFNSRGSLKDLIYKAQWNEPWARKYTRKPNGLPVSQVQRLGRQILEALLFLKERGFPLHGHLHSGNVILQNGAARLSGLENGLLGLSSRINAVMWSRSVTEIENVDIVCFGHLLYEMCTGQELTTPKPSMRVLEMELQHYPQIGQTRKQILEILGLIFEPPSGVCPSVEDLVLCDLFRSIDLRELRGPCFSTIKPSLSRSTLNLLQAVKKRQCASLGHSLSEANSPCTPPSTPHDRRTGVLPAPYEVFRMY,shift of the conductance–voltage relationship of dSloD5N5,"[2]; 100-ms test pulse, 110 μM free Ca2+",does not rightward shift
same,modulation of V1/2 of dSloD5N5,"[2]; 100-ms test pulse, 300 μM free Ca2+",not modulated
same,inactivation of dSloD5N5,"[2]; coexpression in CHO cells, whole cell, 110 μM free Ca2+, 350-ms test pulse",causes dSloD5N5 inactivation
